Reference: article PMC9536290 (Clinical Infectious Diseases: An Official Publication of …, 2022)

Assays:
[1] = test system: HIV-1 with A364V mutation; experiment: Phenotypic resistance of participant virus with A364V; format: cell-based; conditions: virus of 1 participant (200 mg) with full conversion to A364V
[2] = Phase IIa monotherapy study: plasma pharmacokinetics; format: in vivo, HIV-1–positive, treatment-naive adults; conditions: for Accumulation ratio AUC0-τ, geometric mean (% CVb) / Accumulation ratio Cmax, geometric mean (% CVb) / Accumulation ratio Cτ, geometric mean (% CVb): steady state vs day 1; for Tmax / AUC(0-t): human
How it was run: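 Oral doses were given once daily with food: part 1 for 10 days, part 2 for 7 days. Plasma drug was measured by LC-MS/MS (range 3.00–1000 ng/mL). Noncompartmental parameters were AUC0-24, Cmax and tmax on day 1, and AUC0-τ, Cmax and Cτ at steady state (day 8, 9 or 10 in part 1; day 7 in part 2). Accumulation ratios were steady state vs day 1, and dose proportionality used a power model. Participants vomiting within 1× tmax were excluded.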

[3] = observed in other studies; cited from earlier work

Question: What does the source list for C=C(C)[C@@H]1CC[C@]2(NCCN3CCS(=O)(=O)CC3)CC[C@]3(C)[C@H](CC[C@@H]4[C@@]5(C)CC=C(C6=CC[C@@](CF)(C(=O)O)CC6)C(C)(C)[C@@H]5CC[C@]43C)[C@@H]12 [GSK’254]?
Answer: Fold change in half maximal inhibitory concentration (phenotypic resistance) [1]: 132 fold; Accumulation ratio AUC0-τ, geometric mean (% CVb) ([2]; 10 mg once daily): 1.54 (24.5); Accumulation ratio Cmax, geometric mean (% CVb) ([2]; 10 mg once daily): 0.93 (171.7); Accumulation ratio Cτ, geometric mean (% CVb) ([2]; 10 mg once daily): 1.48 (22.2); Accumulation ratio AUC0-τ, geometric mean (% CVb) ([2]; 40 mg once daily): 2.29 (11.2); Accumulation ratio Cmax, geometric mean (% CVb) ([2]; 40 mg once daily): 2.03 (24.4); Accumulation ratio Cτ, geometric mean (% CVb) ([2]; 40 mg once daily): 2.30 (6.4); Accumulation ratio AUC0-τ, geometric mean (% CVb) ([2]; 80 mg once daily): 1.93 (18.6); Accumulation ratio Cmax, geometric mean (% CVb) ([2]; 80 mg once daily): 1.73 (17.6); Accumulation ratio Cτ, geometric mean (% CVb) ([2]; 80 mg once daily): 1.94 (20.8); Accumulation ratio Cmax, geometric mean (% CVb) ([2]; 140 mg once daily): 2.02 (37.5); Accumulation ratio Cτ, geometric mean (% CVb) ([2]; 140 mg once daily): 1.90 (16.0); Accumulation ratio AUC0-τ, geometric mean (% CVb) ([2]; 200 mg once daily): 2.25 (72.1); Accumulation ratio Cmax, geometric mean (% CVb) ([2]; 200 mg once daily): 1.98 (69.4); Accumulation ratio Cτ, geometric mean (% CVb) ([2]; 200 mg once daily): 1.98 (61.2); Dose proportionality of plasma PK ([2]; 10-200 mg): generally dose proportional to 140 mg but non-proportional between 140 and 200 mg; Tmax ([2]; plasma, oral, Median tmax across all doses, steady state, 10-200 mg): 4.02 to 5.48 h; AUC(0-t) ([2]; plasma, po, 10 mg): 0.7 µg·h/mL; AUC(0-t) ([2]; plasma, po, 40 mg): 3.25 µg·h/mL; AUC(0-t) ([2]; plasma, po, 80 mg): 6.12 µg·h/mL; AUC(0-t) ([2]; plasma, po, 140 mg): 14 µg·h/mL; Tmax ([2]; plasma, po, 140 mg, tmax, median (range), repeat dose 140 mg once daily, day 7 (part 2), plasma, n = 6): 4.08 h; AUC(0-t) ([2]; plasma, po, 200 mg): 12.4 µg·h/mL; Tmax ([2]; plasma, po, 200 mg, tmax, median (range), repeat dose 200 mg once daily, Day 8, 9, or 10 (part 1), plasma, n = 6): 5.48 h; Dose proportionality power model estimated slope (90% CI) for Cτ ([2]; repeat administration, steady state): 1.14 (90% CI: 1.02–1.26); CL/F (apparent oral clearance), geometric mean (% CVb) ([2]; repeat dose 40 mg once daily, day 7 (part 2), n = 6): 5360 (26.8) mL/h; CL/F (apparent oral clearance), geometric mean (% CVb) ([2]; repeat dose 80 mg once daily, day 7 (part 2), n = 6): 6765 (26.7) mL/h; CL/F (apparent oral clearance), geometric mean (% CVb) ([2]; repeat dose 140 mg once daily, day 7 (part 2), n = 6): 4779 (27.9) mL/h; CL/F (apparent oral clearance), geometric mean (% CVb) ([2]; repeat dose 200 mg once daily, Day 8, 9, or 10 (part 1), n = 6): 7159 (18.4) mL/h; AUC0-τ, geometric mean (% CVb) ([2]; repeat dose 200 mg once daily, Day 8, 9, or 10 (part 1), plasma, n = 6): 27.90 (18.4) µg∗h/mL; Mean trough concentration relative to target trough concentration ([2]; ≥40-mg groups (all dose groups except 10 mg)): > 110 ng/mL; Terminal phase half-life [3]: ~ 24 hours
